# Experiments:
# [1] = Stability of analytes in spiked human plasma and wet extract; type: physicochemical; settings: for Mean stability sample ±SD: n=6
# Summary of the method: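 Human blank plasma spiked at LQC (OST/OSTC 1.5/6.0 ng/mL) and HQC (160/640 ng/mL), with dichlorvos as esterase inhibitor. Bench top (room temperature), autosampler (wet extract), freeze-thaw and long term (−20 °C, −70 °C) stability were tested, six replicates per level. Samples were thawed in an ice bath below 10 °C and extracted. Stability was read as analyte/IS area ratio by LC–MS/MS against freshly prepared comparison standards.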
# [2] = type: in vivo; settings: human, plasma, po, 75 mg, 75 mg oral, fed, healthy Indian subjects, mean ±SD; for AUC(0-t): AUC 0–48, reference formulation (TAMIFLU); for AUC(0-inf): reference formulation (TAMIFLU); for half-life: t1/2, reference formulation (TAMIFLU)
# Summary of the method: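 Healthy Indian volunteers (n=42), fed, single oral 75 mg capsule of test compound, test and reference formulations over two periods. Blood taken 0–48 h into K3EDTA tubes on ice (<10 °C). Plasma mixed 95:5 v/v with dichlorvos stock (4 mg/mL) and stored at −20 °C, then below −70 °C. Parent and carboxylate metabolite measured by validated LC–MS/MS. Calibration ranges were 0.5–200 and 2.0–800 ng/mL.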
# [3] = cited from earlier work
# [4] = cited from earlier work; for renal excretion (share of dose): 100 mg dose, as OSTC or as unchanged drug
# [5] = hydrolysis controlled; cited from earlier work
# [6] = Bench top stability (ambient temperature), 12 h, HQC (160/640 ng/mL OST/OSTC)
# [7] = Bench top stability (ambient temperature), 12 h, HQC, vs comparison samples
# [8] = Bench top stability (ambient temperature), 12 h, LQC (1.5/6.0 ng/mL OST/OSTC)
# [9] = Bench top stability (ambient temperature), 12 h, LQC, vs comparison samples
# [10] = Freeze & thaw stability in plasma, 5 cycles, −20 °C, HQC
# [11] = Freeze & thaw stability in plasma, 5 cycles, −20 °C, LQC
# [12] = Freeze & thaw stability in plasma, 5 cycles, −70 °C, HQC
# [13] = Freeze & thaw stability in plasma, 5 cycles, −70 °C, LQC
# [14] = Long term stability in plasma: 61 days, −20 °C, HQC
# [15] = Long term stability in plasma: 61 days, −20 °C, LQC
# [16] = Long term stability in plasma: 61 days, −70 °C, HQC
# [17] = Long term stability in plasma: 61 days, −70 °C, LQC
# [18] = Wet extract stability (5 °C), 25 h, HQC
# [19] = Wet extract stability (5 °C), 25 h, LQC
# [20] = Wet extract stability (25 °C), 10 h, HQC
# [21] = Wet extract stability (25 °C), 10 h, LQC
# [22] = following oral administration of OST in healthy volunteers
Structure (SMILES),"Mean stability sample ±SD [1, 6]","Change (%) [1, 7]","Mean stability sample ±SD [1, 8]","Change (%) [1, 9]","Change (%) [1, 10]","Mean stability sample ±SD [1, 10]","Change (%) [1, 11]","Mean stability sample ±SD [1, 11]","Change (%) [1, 12]","Mean stability sample ±SD [1, 12]","Change (%) [1, 13]","Mean stability sample ±SD [1, 13]","Change (%) [1, 14]","Mean stability sample ±SD [1, 14]","Change (%) [1, 15]","Mean stability sample ±SD [1, 15]","Change (%) [1, 16]","Mean stability sample ±SD [1, 16]","Change (%) [1, 17]","Mean stability sample ±SD [1, 17]",other results
"CCC(CC)O[C@@H]1C=C(C(=O)O)C[C@H](N)[C@H]1NC(C)=O [Oseltamivir carboxylate, oseltamivir carboxylate]",653.1 ± 23.7 ng/mL,1.40%,5.841 ± 0.495 ng/mL,1.40%,−1.57%,626.2 ± 22.7 ng/mL,−2.79%,5.583 ± 0.553 ng/mL,−1.57%,626.0 ± 25.6 ng/mL,0.35%,5.762 ± 0.394 ng/mL,−0.85%,698.4 ± 16.6 ng/mL,2.72%,6.791 ± 0.273 ng/mL,0.43%,707.4 ± 19.0 ng/mL,−1.82%,6.492 ± 0.328 ng/mL,"Change (%) [1, 18]: 0.47%; Mean stability sample ±SD [1, 18]: 647.2 ± 18.2 ng/mL; Change (%) [1, 19]: 4.55%; Mean stability sample ±SD [1, 19]: 5.983 ± 0.556 ng/mL; Change (%) [1, 20]: −0.31%; Mean stability sample ±SD [1, 20]: 642.4 ± 13.4 ng/mL; Change (%) [1, 21]: 5.77%; Mean stability sample ±SD [1, 21]: 6.050 ± 0.393 ng/mL; AUC(0-t) [2]: 3900 ± 721 ng·h/mL; AUC(0-inf) [2]: 3990 ± 729 ng·h/mL; half-life [2]: 7.5 ± 0.96 h; protein bound [3]: about 43%; renal excretion (share of dose) [4]: 63%; time to maximum plasma levels (Cmax) [4, 22]: ≤ 5 h; time until detectable in plasma [4, 22]: about 30 min"
"CCOC(=O)C1=C[C@@H](OC(CC)CC)[C@H](NC(C)=O)[C@@H](N)C1 [Oseltamivir, oseltamivir]",167.0 ± 9.5 ng/mL,0.60%,1.430 ± 0.043 ng/mL,2.14%,−3.05%,159.3 ± 9.1 ng/mL,−4.23%,1.364 ± 0.075 ng/mL,−2.44%,160.2 ± 5.4 ng/mL,1.41%,1.442 ± 0.070 ng/mL,1.18%,172.3 ± 3.9 ng/mL,−3.61%,1.635 ± 0.096 ng/mL,0.59%,171.1 ± 3.7 ng/mL,−1.81%,1.632 ± 0.035 ng/mL,"Change (%) [1, 18]: 1.81%; Mean stability sample ±SD [1, 18]: 169.2 ± 7.4 ng/mL; Change (%) [1, 19]: 5.71%; Mean stability sample ±SD [1, 19]: 1.481 ± 0.086 ng/mL; Change (%) [1, 20]: 3.61%; Mean stability sample ±SD [1, 20]: 172.1 ± 10.4 ng/mL; Change (%) [1, 21]: 4.29%; Mean stability sample ±SD [1, 21]: 1.460 ± 0.077 ng/mL; AUC(0-t) [2]: 153 ± 35 ng·h/mL; AUC(0-inf) [2]: 163 ± 37 ng·h/mL; half-life [2]: 4.97 ± 3.27 h; stability of OST concentration in samples kept on ice [5]: up to 1 h; renal excretion (share of dose) [4]: 3%"

# — PMC5760963 (Journal of Pharmaceutical Analysis, 2012)
